Assay results from ChEMBL document CHEMBL1155685, “Antiproliferative triterpene saponins from Trevesia palmata” (J Nat Prod, 2000).

Key:
[1] = system: WEHI-164; assay: Antiproliferative activity against mouse WEHI164 cells assessed as reduction of cell growth after 72 hrs by MTT method; assay type: functional, cell-based; settings: WEHI-164, 72 h
In short: (§1)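 Cells (3.4 × 10^4) seeded in 96-well plates, left to adhere 2 h at 37 °C in 5% CO2. Medium replaced with fresh medium, then 1:4 serial dilutions of compound added. Incubation 72 h. MTT (5 mg/mL stock) added for 3 h. Crystals dissolved in 50% DMF/20% SDS, pH 4.5, and OD read at 620 nm. % dead cells = 100 − (OD treated/OD control)×100. IC50 taken versus control.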

[2] = system: J774; assay: Antiproliferative activity against mouse J774 cells assessed as reduction of cell growth after 72 hrs by MTT method; assay type: cell-based; settings: J774, 72 h; in short: as §1
[3] = system: HEK293; assay: Antiproliferative activity against HEK293 cells assessed as reduction of cell growth after 72 hrs by MTT method; assay type: cell-based; settings: Homo sapiens, HEK293, 72 h; in short: as §1

| Structure (SMILES) | IC50 [1] [nM] | IC50 [2] [nM] | IC50 [3] [nM] |
| --- | --- | --- | --- |
| C[C@@H]1O[C@@H](O[C@H]2[C@H](O)[C@@H](O)[C@H](OC[C@H]3O[C@@H](OC(=O)[C@]45CCC(C)(C)C[C@H]4C4=CC[C@@H]6[C@@]7(C)CC[C@H](O[C@@H]8OC[C@H](O)[C@H](O)[C@H]8O[C@@H]8O[C@H](C)[C@@H](O)[C@H](O)[C@H]8O)[C@@](C)(CO)[C@@H]7CC[C@@]6(C)[C@]4(C)CC5)[C@H](O)[C@@H](O)[C@@H]3O)O[C@@H]2CO)[C@H](O)[C@H](O)[C@H]1O | 1900 | 460 | – |
| C[C@@H]1O[C@@H](O[C@H]2[C@H](O)[C@@H](O)[C@H](OC[C@H]3O[C@@H](OC(=O)[C@]45CCC(C)(C)C[C@H]4C4=CC[C@@H]6[C@@]7(C)CC[C@H](O[C@@H]8OC[C@H](O)[C@H](O)[C@H]8O[C@@H]8O[C@@H](C)[C@H](O)[C@@H](O[C@@H]9O[C@H](CO)[C@@H](O)[C@H](O)[C@H]9O)[C@H]8O)C(C)(C)[C@@H]7CC[C@@]6(C)[C@]4(C)CC5)[C@H](O)[C@@H](O)[C@@H]3O)O[C@@H]2CO)[C@H](O)[C@H](O)[C@H]1O | 1800 | – | 520 |
| C[C@@H]1O[C@@H](O[C@H]2[C@H](O[C@H]3CC[C@@]4(C)[C@@H](CC[C@]5(C)[C@@H]4CC=C4[C@@H]6CC(C)(C)CC[C@]6(C(=O)O)CC[C@]45C)[C@]3(C)CO)OC[C@H](O)[C@@H]2O)[C@H](O)[C@H](O[C@@H]2O[C@H](CO)[C@@H](O)[C@H](O)[C@H]2O)[C@H]1O | – | 70 | – |
| C[C@@H]1O[C@@H](O[C@H]2[C@H](O)[C@@H](O)[C@H](OC[C@H]3O[C@@H](OC(=O)[C@]45CCC(C)(C)C[C@H]4C4=CC[C@@H]6[C@@]7(C)CC[C@H](O[C@@H]8OC[C@H](O)[C@H](O)[C@H]8O[C@@H]8O[C@@H](C)[C@H](O)[C@@H](O[C@@H]9O[C@H](CO)[C@@H](O)[C@H](O)[C@H]9O)[C@H]8O)C(C)(C)[C@@H]7CC[C@@]6(C)[C@]4(C)C[C@H]5O)[C@H](O)[C@@H](O)[C@@H]3O)O[C@@H]2CO)[C@H](O)[C@H](O)[C@H]1O | 240 | 110 | 150 |
| C[C@@H]1O[C@@H](O[C@H]2[C@H](O[C@H]3CC[C@]4(C)[C@H]5CC=C6[C@@H]7CC(C)(C)CC[C@]7(C(=O)O)[C@H](O)C[C@@]6(C)[C@]5(C)CC[C@H]4C3(C)C)OC[C@H](O)[C@@H]2O)[C@H](O)[C@H](O[C@@H]2O[C@H](CO)[C@@H](O)[C@H](O)[C@H]2O)[C@H]1O | – | 190 | – |
| C[C@@H]1O[C@@H](O[C@H]2[C@H](O)[C@@H](O)[C@H](OC[C@H]3O[C@@H](OC(=O)[C@]45CCC(C)(C)C[C@H]4C4=CC[C@@H]6[C@@]7(C)CC[C@H](O[C@@H]8OC[C@H](O)[C@H](O)[C@H]8O[C@@H]8O[C@H](C)[C@@H](O)[C@H](O)[C@H]8O)C(C)(C)[C@@H]7CC[C@@]6(C)[C@]4(C)CC5)[C@H](O)[C@@H](O)[C@@H]3O)O[C@@H]2CO)[C@H](O)[C@H](O)[C@H]1O | – | 100 | 200 |
| C[C@@H]1O[C@@H](O[C@H]2[C@H](O[C@H]3CC[C@]4(C)[C@H]5CC=C6[C@@H]7CC(C)(C)CC[C@]7(C(=O)O[C@@H]7O[C@H](CO[C@@H]8O[C@H](CO)[C@@H](O[C@@H]9O[C@@H](C)[C@H](O)[C@@H](O[C@@H]%10O[C@H](CO)[C@@H](O)[C@H](O)[C@H]%10O)[C@H]9O)[C@H](O)[C@H]8O)[C@@H](O)[C@H](O)[C@H]7O)CC[C@@]6(C)[C@]5(C)CC[C@H]4C3(C)C)OC[C@H](O)[C@@H]2O)[C@H](O)[C@H](O[C@@H]2O[C@H](CO)[C@@H](O)[C@H](O)[C@H]2O)[C@H]1O | – | 180 | 170 |
| C[C@@H]1O[C@@H](O[C@H]2[C@H](O)[C@@H](O[C@@H]3O[C@H](CO)[C@@H](O)[C@H](O)[C@H]3O)[C@H](OC[C@H]3O[C@@H](OC(=O)[C@]45CCC(C)(C)C[C@H]4C4=CC[C@@H]6[C@@]7(C)CC[C@H](O[C@@H]8OC[C@H](O)[C@H](O)[C@H]8O[C@@H]8O[C@@H](C)[C@H](O)[C@@H](O[C@@H]9O[C@H](CO)[C@@H](O)[C@H](O)[C@H]9O)[C@H]8O)[C@@](C)(CO)[C@@H]7CC[C@@]6(C)[C@]4(C)CC5)[C@H](O)[C@@H](O)[C@@H]3O)O[C@@H]2C)[C@H](O)[C@H](O)[C@H]1O | 260 | 100 | 320 |
| C[C@@H]1O[C@@H](O[C@H]2[C@H](O[C@H]3CC[C@]4(C)[C@H]5CC=C6[C@@H]7CC(C)(C)CC[C@]7(C(=O)O[C@@H]7O[C@H](CO[C@@H]8O[C@H](CO)[C@@H](O[C@@H]9O[C@@H](C)[C@H](O)[C@@H](O)[C@H]9O)[C@H](O)[C@H]8O)[C@@H](O)[C@H](O)[C@H]7O)CC[C@@]6(C)[C@]5(C)CC[C@H]4C3(C)C)OC[C@H](O)[C@@H]2O)[C@H](O)[C@H](O)[C@H]1O [HEDERASAPONIN B] | 600 | 60 | – |
| Sc1ncnc2nc[nH]c12 [MERCAPTOPURINE ANHYDROUS] | 17 | 3 | – |
